Results on seven compounds are retold here after ChEMBL document CHEMBL5104154, “Thiamine analogues as inhibitors of pyruvate dehydrogenase and discovery of a thiamine analogue with non-thiamine related antiplasmodial activity” (RSC Med Chem, 2022).

Active and inactive are the calls of the source. The rule behind the calls is not given here.

The nature of data set [1]: Selectivity index, ratio of IC50 for cytotoxicity against human HFF cells to IC50 for antiplasmodial activity against chloroquine-sensitive Plasmodium falciparum 3D7. It is filed as toxicity, cell-based. Particulars: read-out: Ratio IC50.
Data set [2] in a line: Cytotoxicity against human HFF cells assessed as inhibition of cell proliferation incubated for 96 hrs by SYBR-based fluorescence assay. It is filed as toxicity. Summed up: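 Human foreskin fibroblasts exposed to compounds up to the highest concentration that solubility allowed.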
The next data set deals with T1, Pyruvate decarboxylase (Zymomonas mobilis subsp. mobilis, UniProt P06672).
T1 sequence (P06672 whole entry): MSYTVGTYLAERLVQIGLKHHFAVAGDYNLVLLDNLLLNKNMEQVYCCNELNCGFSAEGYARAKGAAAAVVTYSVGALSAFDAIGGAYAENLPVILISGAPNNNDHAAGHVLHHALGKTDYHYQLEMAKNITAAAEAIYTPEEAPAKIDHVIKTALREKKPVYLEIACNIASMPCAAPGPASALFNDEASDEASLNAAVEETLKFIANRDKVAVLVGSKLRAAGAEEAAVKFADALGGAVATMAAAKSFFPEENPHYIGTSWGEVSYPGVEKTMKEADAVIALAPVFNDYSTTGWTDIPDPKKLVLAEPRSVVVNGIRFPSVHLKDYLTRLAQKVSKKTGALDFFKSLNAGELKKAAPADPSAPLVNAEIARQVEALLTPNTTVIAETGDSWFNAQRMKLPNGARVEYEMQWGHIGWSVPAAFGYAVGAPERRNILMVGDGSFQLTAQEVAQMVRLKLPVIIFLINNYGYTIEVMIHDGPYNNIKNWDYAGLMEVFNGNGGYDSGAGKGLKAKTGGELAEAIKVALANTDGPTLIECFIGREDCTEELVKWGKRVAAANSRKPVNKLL
Kind of data set: Inhibition of Zymomonas mobilis pyruvate decarboxylase incubated for 3 mins using pyruvate as substrate in presence of TPP by spectrophotometric analysis.

Data set [3] deals with Plasmodium falciparum. Kind of data set: Antiplasmodial activity against chloroquine-sensitive Plasmodium falciparum 3D7 overexpressing GFP-tagged plasmodium falciparum TPK assessed as inhibition of parasite proliferation in presence of 2.97 uM thiamine by SYBR-based fluorescence assay. It is filed as functional, organism-based.
Data set [4] concerns Plasmodium falciparum. The experiment in a line: Antiplasmodial activity against chloroquine-sensitive Plasmodium falciparum 3D7 assessed as inhibition of parasite proliferation in presence of 2.2 to 220 uM folic acid by SYBR-based fluorescence assay. The format is functional, organism-based.

What is called IC50 is the concentration that inhibits the measured activity by half. With `Cc1ncc(Cn2cc(CCOC(=O)c3cccc(Cl)c3)nn2)c(N)n1`, the selectivity ratio in data set [1] is above 3.2. Also, the IC50 at 96 h in data set [2] was above 200 µM. For orientation: Ki means the equilibrium dissociation constant of an inhibitor or competing ligand from its target. As to `Cc1ncc(Cn2cc(CCO)nn2)c(N)n1`, on Pyruvate decarboxylase, the Ki worked out at 300 µM. The same measure, in the same setting: the figure for `Cc1ncc(Cn2cc(CCOP(=O)(O)OP(=O)(O)O)nn2)c(N)n1` is 3e-05 µM.

Consider `Cc1ncc(Cn2cc(CCO)nn2)c(NCc2ccc(Br)cc2)n1`, for which the IC50 at 96 h in data set [2] turned out to be 98 µM. Regarding `Cc1ncc(C[n+]2csc(CCO)c2C)c(O)n1`, in the data set with Plasmodium falciparum [3], the outcome was Active.

In the case of `Cc1ncc(Cn2cc(CCOC(=O)c3ccccc3)nn2)c(N)n1`, the IC50 at 96 h in data set [2] is above 200 µM.

Consider `COc1ncnc(NS(=O)(=O)c2ccc(N)cc2)c1OC`, for which the result in the data set on Plasmodium falciparum [4] was Active.
